Experimental data published in ChEMBL document CHEMBL1921710, “Anti-staphylococcal activity and β-lactam resistance attenuating capacity of structural analogues of (-)-epicatechin gallate” (2011).
Converted amounts (≈) assume the structure as drawn. The source made the active and inactive calls. No cut-off for these calls is given here.

Experiments:
[1] = system: Staphylococcus aureus; experiment: Antistaphylococcal activity against epidemic Staphylococcus aureus isolate 16 by CLSI broth microplate assay; format: functional
Method in brief: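 MIC against MRSA clinical isolate EMRSA-16, measured by CLSI broth microplate dilution. Compounds were dissolved in 60% v/v EtOH, then diluted into broth.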

[2] = system: Staphylococcus aureus; experiment: Potentiation of oxacillin-induced antistaphylococcal activity against epidemic Staphylococcus aureus isolate 16 at 12.5 ug/mL by CLSI broth microplate assay; format: functional, organism-based
Method in brief: (§1)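 Oxacillin MIC against EMRSA-16 with the analogue held at a fixed concentration. Run in 96-well trays with about 10^4 CFU in 100 μl Mueller–Hinton broth containing 2% w/v NaCl. Compounds were dissolved in 60% v/v EtOH before dilution into broth.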

[3] = system: Staphylococcus aureus; experiment: Potentiation of oxacillin-induced antistaphylococcal activity against epidemic Staphylococcus aureus isolate 16 at 6.25 ug/mL by CLSI broth microplate assay; format: functional, organism-based; method in brief: as §1

SMILES | MIC [1] [µg/mL] | Activity [2] | Activity [3]
Cc1onc(-c2ccccc2)c1C(=O)N[C@@H]1C(=O)N2[C@@H]1SC(C)(C)[C@@H]2C(=O)O [OXACILLIN] | 512 (≈ 1280 µM) | – | –
O=C(N[C@@H]1Cc2c(O)cc(O)cc2O[C@@H]1c1ccc(O)c(O)c1)c1cc(O)c(O)c(O)c1 | – | Active | –
O=C(O[C@@H]1Cc2c(O)cc(O)cc2O[C@@H]1c1cccc(O)c1)c1cc(O)c(O)c(O)c1 | 128 (≈ 300 µM) | Active | –
O=C(O[C@@H]1Cc2c(O)cc(O)cc2O[C@@H]1c1cc(O)cc(O)c1)c1cc(O)c(O)c(O)c1 | 128 (≈ 289 µM) | Active | –
O=C(O[C@@H]1Cc2c(O)cc(O)cc2O[C@@H]1c1ccc(O)c(O)c1)c1cc(O)c(O)c(O)c1 [EPICATECHIN GALLATE] | 128 (≈ 289 µM) | Active | –

Now from value to compound, other results behind:

MIC [1] [µg/mL] | SMILES | Activity [2] | Activity [3]
16 (≈ 42.3 µM) | O=C(O[C@@H]1Cc2ccccc2O[C@@H]1c1ccccc1)c1cc(O)c(O)c(O)c1 | Active | Active
16 (≈ 42.3 µM) | O=C(O[C@@H]1Cc2ccccc2O[C@H]1c1ccccc1)c1cc(O)c(O)c(O)c1 | Active | Active
64 (≈ 156 µM) | O=C(O[C@@H]1Cc2c(O)cc(O)cc2O[C@@H]1c1ccccc1)c1cc(O)c(O)c(O)c1 | Active | Active
